According to ChEMBL document CHEMBL4382268, “Glycyrrhetinic acid derivatives containing aminophosphonate ester species as multidrug resistance reversers that block the NF-κB pathway and cell proliferation” (Bioorg Med Chem Lett, 2018):
Calls of active or inactive are those of the source. No cut-off for these calls is given here.

Legend:
A549 [1] = assay: Induction of apoptosis in human A549 cells assessed as necrotic apoptotic cells at 5 uM after 24 hrs by annexin V-FITC/propidium iodide staining-based flow cytometry analysis (reference value: 0.520%); assay type: functional
Procedure, shortened: (§1)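 A549 cells treated at 5, 10 and 20 µM for 24 h, then harvested and stained with Annexin V-FITC and PI. Flow cytometry quadrants: Q1 necrotic, Q2 late apoptotic/necrotic, Q3 early apoptotic, Q4 living. Performed three times.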

A549 [2] = assay: Induction of apoptosis in human A549 cells assessed as hyper condensed nuclei at 5 to 20 uM after 24 hrs by Hoechst […] staining based fluorescence microscopic method; assay type: functional, cell-based
Procedure, shortened: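 After 24 h exposure at 5, 10 and 20 µM, A549 cells harvested and stained with Hoechst 33258. Nuclear morphology, including brightly stained hypercondensed nuclei, inspected against untreated control. Three experiments.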

MG-63 = assay: Antiproliferative activity against human MG63 cells after 48 hrs by MTT assay; assay type: functional, cell-based; conditions: MG-63, 48 h
Procedure, shortened: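 MTT read-out of antiproliferative activity across cancer lines HepG-2, NCI-H460, MGC-803, A549 and MG-63 and normal liver line HL-7702. IC50 given as mean ± S.D. of three separate experiments, each run in triplicate.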

A549 [3] = assay: Induction of mitochondrial membrane potential loss in human A549 cells at 5 to 20 uM after 24 hrs by JC-1 staining-based fluorescence microscopic analysis; assay type: functional, cell-based
Procedure, shortened: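 A549 cells treated at 5, 10 and 20 µM for 24 h, then loaded with JC-1 probe for 30 min. Red J-aggregate and green J-monomer fluorescence viewed by fluorescence microscopy. Three experiments.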

SK-OV-3 = assay: Growth inhibition of cisplatin sensitive human SKOV3 cells after 48 hrs by MTT assay; assay type: functional, cell-based; conditions: SK-OV-3, 48 h
Procedure, shortened: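 MTT growth inhibition in the paired ovarian lines, cisplatin-sensitive SK-OV-3 and cisplatin-resistant SK-OV-3/CDDP. IC50 given as mean ± S.D. of three separate experiments, each in triplicate.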

A549 [4] = assay: Induction of apoptosis in human A549 cells assessed as early apoptotic cells at 20 uM after 24 hrs by annexin V-FITC/propidium iodide staining-based flow cytometry analysis (reference value: 1.28%); assay type: functional; procedure, shortened: as §1
A549 [5] = assay: Induction of apoptosis in human A549 cells assessed as viable cells at 10 uM after 24 hrs by annexin V-FITC/propidium iodide staining-based flow cytometry analysis (reference value: 96.0%); assay type: functional; conditions: A549, 24 h, read-out: Activity; procedure, shortened: as §1
A549 [6] = assay: Cell cycle arrest in human A549 cells assessed as accumulation at G2 phase at 20 uM after 24 hrs by propidium iodide staining based flow cytometry (reference value: 14.1%); assay type: functional
Homo sapiens = species on record: Homo sapiens; assay: Inhibition of TNF-alpha induced activation of NF-kappaB (unknown origin) assessed as reduction in DNA binding ability at 5 to 20 uM by cell based ELISA relative to TNF-alpha alone
Procedure, shortened: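 ELISA-type DNA-binding assay of NF-κB in TNF-α-stimulated A549 cells treated at 5, 10 and 20 µM. Compared against untreated and TNF-α-only controls. Mean ± SD, p < 0.05, three runs.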

A549 [7] = assay: Cell cycle arrest in human A549 cells assessed as accumulation at S phase at 20 uM after 24 hrs by propidium iodide staining based flow cytometry (reference value: 38.76%); assay type: functional

CCOP(=O)(OCC)C(Nc1ccc(CC(=O)NCCCCNC(=O)[C@@]2(C)CC[C@]3(C)CC[C@]4(C)C(=CC(=O)[C@@H]5[C@@]6(C)CC[C@H](OC(C)=O)C(C)(C)[C@@H]6CC[C@]54C)[C@@H]3C2)cc1)c1ccc(F)cc1 (stereo not given in full)
Activity (A549 [1]): 0.09%
Activity (A549 [2]): Active
IC50 (MG-63): 9.01 µM
Activity (A549 [3]): Active
IC50 (SK-OV-3): 9.75 µM
Activity (A549 [4]): 19.5%
viability at 10 µM (A549 [5]): 57.9%
Activity (A549 [6]): 2.66%
fold change (FC) (Homo sapiens): 2.3
Activity (A549 [7]): 54.32%
